The record followed here is ChEMBL document CHEMBL4513216, “Probing the Open Global Health Chemical Diversity Library for Multistage-Active Starting Points for Next-Generation Antimalarials” (ACS Infect Dis, 2020).

Structures are written as SMILES.

The nature of the data set: Toxicity liver stage against HepG2, at 10uM. It counts as cell-based. The settings on record: human, HepG2-A16-CD81EGFP cells; read-out: INHIBITION
More on the design: test concentration 10 uM, cell line HepG2-A16-CD81EGFP. In short, it runs like this: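 Uninfected HepG2-A16-CD81EGFP cells, 3 × 10^3 per well, 1536-well, plated on prespotted compound at 10 μM final, parasite-free screening media added to match infected plates; puromycin 10 μM positive, DMSO 0.5% negative; run in parallel with 48 h PbLuc assay at 37 °C, 5% CO2; viability by CellTiter-Glo luminescence, normalized to controls.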
On to `Cc1cc(C(=O)N2CCn3cc(CN(C)C)nc3C2)no1`, for which the cytotoxicity at 10 µM was -80.5%. Turning to `Cc1ccccc1C(C(=O)NCCS(C)(=O)=O)N(C)C` (stereo not given), the cytotoxicity at 10 µM came to 11.2%. In the case of `CN(CC1CCN(CCO)CC1)CC(O)c1ccc(F)cc1F` (stereo not given) it was -59.3%; in that of `CO[C@@H]1CO[C@@]2(CCCN(S(=O)(=O)c3ccccc3)C2)C1`, -79.8%. `COCCN1CCC(CNC(=O)C2(S(C)(=O)=O)CCCC2)CC1`: the cytotoxicity at 10 µM is -9.61%.

In the case of `CCC(CC)C(=O)n1ccn(S(=O)(=O)c2ccc(C)cc2)c1=O`, the cytotoxicity at 10 µM was found to be 11.5%. Under `COc1cc(CNC(=O)Nc2nnc(C(F)(F)F)s2)ccc1O` stands -2.83%; under `COc1ccccc1COCC(O)CN1CCC(c2ccn[nH]2)CC1` (stereo not given), -2.54%; under `Cc1cccc(N2CCc3ncc(CNc4ccccn4)n3CC2)n1`, 2.19%. In the case of `COCC(=O)N1CCCC1(C(=O)N(C)C)c1cnccn1` (stereo not given) it was 3.96%; in that of `O=C(CNc1cccc2c1CCCC2)Nc1ccccc1Br`, 11.4%. With `O=C(c1cccs1)N1CCC2(CC1)CN(c1cncnc1)C(=O)CO2`, the cytotoxicity at 10 µM is -67.7%.

Consider `Cc1nc(NC2CCCCC2)cc(C2CCCNC2)n1` (stereo not given), for which the cytotoxicity at 10 µM was -30.3%.

Consider `O=C(CCc1ccncc1)NCc1csc(Br)c1`, for which the cytotoxicity at 10 µM is -15.5%.

As to `CC(C)N(C)Cc1nnn2c1CN(Cc1cccnc1)CCC2`, the cytotoxicity at 10 µM came to 11.3%. As for `COc1ccccc1C1(CNCc2ccc([S+](C)[O-])cc2)CC1` (stereo not given), the cytotoxicity at 10 µM worked out at 7.56%.

Consider `O=C(Nc1ccccc1)C1=CC2(CCNCC2)c2ccccc21`, for which the cytotoxicity at 10 µM was determined as 1.54%. For the compound `COc1ccc2nnc(CCC(=O)NCc3cccn3C)n2n1`, the cytotoxicity at 10 µM was -10.1%.

For the compound `O=C1CCC2(CCCN(C(=O)c3cccs3)C2)N1` (stereo not given), the cytotoxicity at 10 µM stood at 6.88%. As for `O=C(CC1=CCCCC1)NCc1ccnc(OC2CCOCC2)c1`, the cytotoxicity at 10 µM was -0.103%. With `CCn1cc(CN2CCC3(CC2)c2ccccc2CC3O)cn1` (stereo not given), the cytotoxicity at 10 µM amounted to 5.54%.

Consider `NC(=O)C(CNC(=O)Cc1ccsc1)Cc1ccc(F)cc1` (stereo not given), for which the cytotoxicity at 10 µM amounted to 9.21%. In the case of `CCc1nc(C(=O)N2CCN(C(=O)CCc3ccccc3)CC2)c[nH]1`, the cytotoxicity at 10 µM is 5.92%.

As to `Cc1cc(C(=O)N2CC[C@@H](N(C)C)[C@@H]2Cc2ccccc2)no1`, the cytotoxicity at 10 µM is -0.567%. Take `COCC(=O)N1CCN(C(=O)C2CCCCC2)[C@@H](C(=O)OC)C1`: the cytotoxicity at 10 µM was 1.08%.

For `CCOc1cc(CNC(=O)CNC(=O)CC2CCCCC2)ccn1`, the cytotoxicity at 10 µM was determined as 6.81%.

`COC(=O)c1cccc(NS(=O)(=O)c2cnc(NC(C)=O)s2)c1`: the cytotoxicity at 10 µM stood at 7.21%. For `Clc1cccc(C2CCN(c3ncnc4c3CCNC4)C2)c1` (stereo not given), the cytotoxicity at 10 µM worked out at 50%. In the case of `CCc1cc(NCC(O)CN2CCCC2)ncn1` (stereo not given), the cytotoxicity at 10 µM worked out at 6.09%.

As to `CC(C)[C@@H](C)NC1CCN(c2ccc(-n3ccnc3)cc2)CC1`, the cytotoxicity at 10 µM turned out to be 0.487%. As for `O=C(NC1CC1)N(CCc1ccccc1)C1CCOC1` (stereo not given), the cytotoxicity at 10 µM is -1.41%. On to `COc1ccc(NC(=O)N2CCC(CSC)C2)cc1C` (stereo not given), for which the cytotoxicity at 10 µM came out at 3.36%.

With `CCCS(=O)(=O)N1CCCN(CCCOC)CC1`, the cytotoxicity at 10 µM was 7.53%.

Take `O=C1Nc2ccccc2C12CCCN(Cc1ccc3c(c1)OCCO3)C2` (stereo not given): the cytotoxicity at 10 µM was 0.529%. `Cc1cccc(NC2CCN(C(=O)Nc3cccc4[nH]ccc34)CC2)n1`: the cytotoxicity at 10 µM is -6.85%. Under `CN(C)CC(C)(C)Cn1cnc(-c2ccccc2)c1-c1ccncc1` stands 4.19%. On to `Cc1cc(C)nc(Nc2cccc(C3CCCN(CC4CC4)C3)n2)n1` (stereo not given), for which the cytotoxicity at 10 µM was -11.3%.

For the compound `CN(Cc1ccoc1)C(=O)C1(Oc2ccc(Cl)cc2)CCNCC1`, the cytotoxicity at 10 µM worked out at 5.73%. As for `COc1cccc(C(=O)Nc2ccc(OCCC(N)=O)cc2)c1OC`, the cytotoxicity at 10 µM came to 4.19%. With `NC(=O)N1CCCC(C(=O)N2CCc3c(nc(CC4CC4)[nH]c3=O)C2)C1` (stereo not given), the cytotoxicity at 10 µM is -13.8%.
